OX1R antag-1 – antagonists of human orexin 1 receptor (OX1R) | AID 485270, 2010 | 330,000 tested, 1.8% active | inhibition, % at 6.6 µM | Orexin/Hypocretin receptor type 1 (Homo sapiens), O43613 | OX1R-expressing cells, FRET antagonist read-out; in the data active = inhibition mostly above about 38%, no sharp cut-off; inactive = mostly below about 40%
Target sequence (O43613 whole entry, looked up): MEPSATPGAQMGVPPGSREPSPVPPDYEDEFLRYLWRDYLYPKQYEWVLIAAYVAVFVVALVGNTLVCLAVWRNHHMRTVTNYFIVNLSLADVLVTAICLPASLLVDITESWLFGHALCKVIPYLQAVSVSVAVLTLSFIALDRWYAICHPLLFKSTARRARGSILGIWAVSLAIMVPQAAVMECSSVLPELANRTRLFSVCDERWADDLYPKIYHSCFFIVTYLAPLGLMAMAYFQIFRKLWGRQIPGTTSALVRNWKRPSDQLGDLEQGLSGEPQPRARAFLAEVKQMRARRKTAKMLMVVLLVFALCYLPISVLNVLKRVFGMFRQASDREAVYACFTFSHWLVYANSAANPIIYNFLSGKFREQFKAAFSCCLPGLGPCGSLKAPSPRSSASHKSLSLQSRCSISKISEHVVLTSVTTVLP
OX1R antag-2 – OX1R (HCRTR1) antagonists, primary screen, fluorescence, CHO/OX1R cells, Fluo-8 calcium, orexin A | AID 434989, 2010 | inhibition, % at 5 µM | Fluo-8 calcium fluorescence | 330,000 tested, 0.43% active | Orexin/Hypocretin receptor type 1 (Homo sapiens), O43613;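 active = inhibition above its plate's threshold, mean inhibition of all tested compounds on the plate plus 3 SD, cut at about 37% in these data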
GPR7 antagonist – GPR7 receptor antagonists, primary screen, cell-based, fluorescence, single concentration | inhibition, % at 4.4 µM | AID 1861, 2009 | 290,000 tested, 1.1% active | GPR7-expressing cells, fluorescence antagonist assay | Neuropeptides B/W receptor type 1 (Homo sapiens), P48145; in the data active = inhibition above about 16%, passing the limit was not always enough;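 also: cells stimulated with the agonist NPW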
PGE2 EP2 inh – human EP2 receptor antagonists, primary screen, TR-FRET cAMP, C6 glioma cells. Prostaglandin E2 receptor EP2 subtype (Homo sapiens), P43116. C6 glioma cells expressing human EP2; cells stimulated with saturating PGE2. inhibition, % at 25 µM. 260,000 tested, 0.52% active. AID 1422, 2008;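 active = percent inhibition above 40 after rounding to a whole number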;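 also: rat C6 glioma host cells with rolipram phosphodiesterase inhibitor present; the protocol text gives 20 µM as final concentration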
Target sequence (P43116 whole entry, looked up): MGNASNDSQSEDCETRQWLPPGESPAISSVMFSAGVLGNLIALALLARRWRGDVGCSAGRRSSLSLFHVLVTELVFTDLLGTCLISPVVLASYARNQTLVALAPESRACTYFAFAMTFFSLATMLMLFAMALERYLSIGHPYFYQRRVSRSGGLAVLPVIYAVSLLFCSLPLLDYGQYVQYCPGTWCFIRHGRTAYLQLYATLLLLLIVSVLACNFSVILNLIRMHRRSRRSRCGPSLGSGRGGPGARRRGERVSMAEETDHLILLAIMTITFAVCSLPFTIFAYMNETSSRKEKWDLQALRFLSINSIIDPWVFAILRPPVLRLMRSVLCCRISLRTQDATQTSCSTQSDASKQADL
EP2 mod – EP2 receptor modulators, cAMP readout, primary screen, cell-based, HTRF cAMP, PGE2 stimulation; Prostaglandin E2 receptor EP2 subtype (Homo sapiens), P43116; EP2-expressing cells, cAMP HTRF FRET, PGE2 co-stimulation; induction, % at 25 µM; 260,000 tested, 0.83% active; AID 940, 2007;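 active = compounds whose cAMP rise, as percent of the full-agonist control response, exceeds 60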;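 also: rat C6 glioma line stably carrying human EP2 under a CMV promoter; the protocol text gives 20 µM as final concentration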
CHO parental Ca – ATP-evoked calcium signal inhibitors, parental CHO, primary screen, counter-screen for OX1R antagonist project, cell-based, fluorescence, Fluo-8 calcium dye; parental CHO-K1, ATP-induced calcium, Fluo-8 fluorescence; inhibition, % at 5.6 µM; 330,000 tested, 0.63% active;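 active = inhibition above that plate's mean sample inhibition plus 3 SD, cut at about 26% in these data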
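Material – parental CHO cells · Reagent – ATP stimulus · Compound – single nominal dose of 5.6 µM per compound · Detection – Fluo-8 fluorescence · Read-out basis – percent inhibition of calcium signal · Controls – ATP-challenged DMSO wells low, unchallenged DMSO wells high · Repeats – no replicates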
OX1R Fluo8 conf – OX1R (HCRTR1) antagonists, confirmation, fluorescence, CHO/OX1R cells, Fluo-8 calcium, orexin A; shares compounds with OX1R antag-2; orexin A calcium Fluo-8 fluorescence; inhibition, % at 5 µM; 1,100 tested, 38% active; AID 492963, 2010; in the data active = inhibition above about 29%
CHO Ca triplic – ATP-evoked calcium inhibition in parental CHO, counter-screen for OX1R antagonist project, cell-based, fluorescence, CHO-K1, triplicate; shares compounds with OX1R antag-2; ATP-induced calcium, Fluo-8 fluorescence; inhibition, % at 5.6 µM; 1,100 tested, 9.3% active;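 active = inhibition above a per-plate limit, the mean inhibition of that plate's test compounds plus 3 SD, cut at about 25% in these data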
Each line names hits and unclear results; the compound was inactive in the other large screens (follow-up assays come after a bar, where shown). The list is not random: actives were taken first. Their share in the collection is about 3.7%.

Cc1ccc(C(=O)NCCSC2CCCCC2)cc1S(=O)(=O)Nc1ccccc1	none
O=C(O)c1cc(-c2ccc3c(c2)OCCO3)n[nH]1	none
CCOC(=O)c1cc(-c2ccccc2)sc1NC(=O)C(C)N1C(=O)NC(C)(c2ccc(Cl)cc2)C1=O (stereo unspecified)	none
CCOC(=O)c1ccccc1NC(=O)c1ccccc1SC	OX1R antag-2 53 | OX1R Fluo8 conf inactive | CHO Ca triplic inactive
C[C@@H]1CN([C@@H](C)CO)C(=O)c2cccc(NC(=O)Nc3ccc(F)cc3)c2O[C@@H]1CN(C)Cc1ccc(Oc2ccccc2)cc1	OX1R antag-2 52 (no result: GPR7 antagonist, PGE2 EP2 inh, EP2 mod) | OX1R Fluo8 conf 62 | CHO Ca triplic inactive
O=C(CSc1nnc2c(n1)[nH]c1ccccc12)NNC(=O)Cc1ccccc1	none (no result: OX1R antag-1, OX1R antag-2, GPR7 antagonist, CHO parental Ca)
CCc1nn(CC(=O)NCc2cccc(OC)c2)c(=O)c2cc3sccc3n12	none (no result: OX1R antag-1, OX1R antag-2, GPR7 antagonist, PGE2 EP2 inh, CHO parental Ca)
COc1ccc(N(CC(=O)Nc2ccc(OC)c(OC)c2)S(=O)(=O)c2ccccc2)cc1Cl	none (no result: PGE2 EP2 inh, EP2 mod)
COc1cc(S(=O)(=O)N(CCc2ccccc2)Cc2cccs2)ccc1-n1cnnn1	OX1R antag-2 52 | OX1R Fluo8 conf inactive | CHO Ca triplic inactive
CN(C)S(=O)(=O)c1ccc(NC(=S)NC(=O)c2cccs2)cc1	none
CSCC(=O)N1CCCC(CNC(=O)c2ccccc2Cl)C1 (stereo unspecified)	none | OX1R Fluo8 conf inactive | CHO Ca triplic inactive
CCn1ncc(S(=O)(=O)N2CCN(c3cccc(OC)c3)CC2)c1C	none (no result: PGE2 EP2 inh, EP2 mod)
COc1ccc(N(CC(=O)Nc2cccc(N(C)S(C)(=O)=O)c2)S(=O)(=O)c2ccccc2)cc1Cl	OX1R antag-2 59 | OX1R Fluo8 conf 56 | CHO Ca triplic inactive
COc1ccc(CC(=O)N2N=C(C)CC2(O)C(F)(F)F)cc1OC (stereo unspecified)	none
Cc1cccc2cc(CN(CCO)C(=S)NCCCN(C)C)c(=O)[nH]c12	none (no result: OX1R antag-1, OX1R antag-2, GPR7 antagonist, CHO parental Ca)
COc1ccc2[nH]c(C(=O)O)c(CCN3C(=O)c4cccc([N+](=O)[O-])c4C3=O)c2c1	OX1R antag-2 103 | OX1R Fluo8 conf inactive | CHO Ca triplic inactive
Cc1cccc(NS(=O)(=O)c2cc3c4c(c2)C(C)C(=O)N4CCC3)c1 (stereo unspecified)	none (no result: PGE2 EP2 inh, EP2 mod) | OX1R Fluo8 conf inactive | CHO Ca triplic inactive
Cc1ccccc1-n1c(SCC(=O)c2c(N)n(C3CC3)c(=O)[nH]c2=O)nnc1N1CCOCC1	none (no result: GPR7 antagonist, PGE2 EP2 inh, EP2 mod)
O=C(Cc1ccccc1)Nc1scc(-c2ccccc2)c1C(=O)N1CCOCC1	none
COc1cc(NC(=O)Cn2ccsc2=N)c(C)cc1[N+](=O)[O-]	none
CCN(CC)S(=O)(=O)c1cc(NC(=O)Cc2n[nH]c(=O)c3ccccc23)ccc1C	none
COc1cccc(-c2nnc3sc(-c4ccc(C)cc4)nn23)c1	none (no result: PGE2 EP2 inh)
COc1ccc(N2C(=O)c3ccccc3S2(=O)=O)cc1	none
COC(=O)Cn1c(=O)c2c(nc3n2CC(C)CN3Cc2ccccc2)n(C)c1=O (stereo unspecified)	none (no result: PGE2 EP2 inh, EP2 mod) | OX1R Fluo8 conf inactive | CHO Ca triplic inactive
O=c1c2ccccc2nc(/C=C/c2cccc(Br)c2)n1CCCO	none (no result: PGE2 EP2 inh, EP2 mod)
Cc1ccccc1OCC(=O)Nc1ccc2c(c1)OCCO2	none
O=C(NCc1ccc2c(c1)OCO2)c1ccc(-c2ccc(Cl)cc2)o1	none
CC(C)(C)c1cc2nc(N)nc(N)n2n1	OX1R antag-2 50 | OX1R Fluo8 conf inactive | CHO Ca triplic inactive
COc1cc(/C=C/C(=O)CC(=O)/C=C/c2ccc(O)c(OC)c2)ccc1O	PGE2 EP2 inh 74 | OX1R Fluo8 conf 31 | CHO Ca triplic 30
OCCN(CC(O)Cn1ccc2ccccc21)CC(O)Cn1ccc2ccccc21 (stereo unspecified)	none (no result: PGE2 EP2 inh) | OX1R Fluo8 conf inactive | CHO Ca triplic inactive
COc1ccc(NC(=O)[C@@H]2CCCN2S(=O)(=O)c2ccc(Cl)cc2)cc1	none (no result: GPR7 antagonist, PGE2 EP2 inh, EP2 mod)
CCN(c1ccc(OC)cc1)S(=O)(=O)c1cc(-c2cc(C)no2)ccc1C(C)C	none (no result: PGE2 EP2 inh, EP2 mod) | OX1R Fluo8 conf inactive | CHO Ca triplic inactive
CC(=O)Nc1ccc2nc(-c3ccc(C)o3)[nH]c2c1	none (no result: OX1R antag-1, OX1R antag-2, GPR7 antagonist, CHO parental Ca)
Cc1c(OCC(=O)N[C@@H](Cc2c[nH]c3ccccc23)C(=O)O)ccc2c1oc(=O)c1ccccc12	none (no result: PGE2 EP2 inh, EP2 mod)
Cc1ccc(O)c(NC(=O)c2noc3c2CCc2ccccc2-3)c1	none | OX1R Fluo8 conf inactive | CHO Ca triplic inactive
COc1ccc(N(CC(=O)Nc2cccc(N(C)S(C)(=O)=O)c2)S(=O)(=O)c2ccc(C)cc2)cc1	none | OX1R Fluo8 conf inactive | CHO Ca triplic inactive
Cc1nn(-c2ccccc2)c(C)c1/C=N/NC(=O)c1cc(-c2cccs2)[nH]n1	none | OX1R Fluo8 conf 65 | CHO Ca triplic inactive
CC(C)c1ccc(/C=C/C(=O)Nc2ccc(CN3CCOCC3)cc2)cc1	none
CCCNC(=O)c1ccccc1NC(=O)c1ccccc1N(C)S(=O)(=O)c1ccccc1	none
CCCCCn1c(CN2CCN(c3cccc(Cl)c3)CC2)nc2c1c(=O)[nH]c(=O)n2C	none
CCN1C(=O)/C(=C\C=C\c2ccccc2[N+](=O)[O-])SC1=S	none (no result: OX1R antag-1, OX1R antag-2, CHO parental Ca)
O=C(N/C(=C/c1cccc(Br)c1)c1nc(=S)[nH][nH]1)c1ccccc1	none | OX1R Fluo8 conf 49 | CHO Ca triplic inactive
O=C(CSC1=Nc2ccccc2C2CC=NN12)NCc1ccco1 (stereo unspecified)	OX1R antag-2 57 (no result: GPR7 antagonist, PGE2 EP2 inh, EP2 mod) | OX1R Fluo8 conf inactive | CHO Ca triplic inactive
COCCn1c(C)cc(C(=O)CN2CCCCC2)c1C	none
O=C(NN1C(=O)/C(=C/c2ccc(O)cc2)SC1=S)c1ccccc1O	none (no result: PGE2 EP2 inh, EP2 mod) | OX1R Fluo8 conf inactive | CHO Ca triplic inactive
Cc1ccc(C(=O)N2CCC(Cc3ccccc3)CC2)cc1[N+](=O)[O-]	none | OX1R Fluo8 conf inactive | CHO Ca triplic inactive
Cc1ccc(NC(=O)COc2ccc(/C=N/NC(=O)CSCc3ccccc3)cc2)cc1	none
Cc1ccc(C)n1-c1nn(S(=O)(=O)c2cccc3cccnc23)c2cccc(F)c12	OX1R antag-2 39 | OX1R Fluo8 conf 30 | CHO Ca triplic inactive

Source: PubChem
